From ChEMBL document CHEMBL1153422, “N6-Cycloalkyl- and N6-bicycloalkyl-C5'(C2')-modified adenosine derivatives as high-affinity and selective agonists at the human A1 adenosine receptor with antinociceptive effects in mice” (J Med Chem, 2009)
Activity calls are given as the source filed them. The rule behind the calls is not given here.

What was measured:
[1] = biological target: Adenosine receptors; A1 & A3 (Homo sapiens) (UniProt P30542+P0DMS8); assay: Selectivity of Ki for human recombinant adenosine A3 receptor to Ki for human recombinant adenosine A1 receptor
In short: (§1)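 Competition binding on membranes from CHO cells stably transfected with individual human adenosine receptor subtypes; radioligands 1 nM [3H]CCPA (A1), 30 nM [3H]NECA (A2A), 1 nM [3H]HEMADO (A3); Ki from nonlinear curve fitting; selectivity as Ki ratio.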

[2] = biological target: T1, Adenosine receptor A1 (Homo sapiens) (UniProt P30542); assay: Agonist activity human recombinant adenosine A1 receptor expressed in CHO cells assessed as inhibition of forskolin-stimulated adenylyl cyclase activity; format: functional, cell-based
T1 sequence (whole entry): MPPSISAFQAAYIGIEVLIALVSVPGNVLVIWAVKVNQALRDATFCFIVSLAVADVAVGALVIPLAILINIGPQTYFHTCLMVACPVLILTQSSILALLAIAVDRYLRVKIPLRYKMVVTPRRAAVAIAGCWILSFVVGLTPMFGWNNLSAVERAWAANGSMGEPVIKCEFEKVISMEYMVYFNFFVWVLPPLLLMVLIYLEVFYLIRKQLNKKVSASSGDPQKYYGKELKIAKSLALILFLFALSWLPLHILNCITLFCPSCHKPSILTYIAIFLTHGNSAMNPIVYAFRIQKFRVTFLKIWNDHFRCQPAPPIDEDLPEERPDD
In short: (§2)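 CHO cells stably transfected with human receptor (A1 or A3); cyclase activity stimulated by 10 µM forskolin taken as 100%; percentage activity remaining after agonist-mediated inhibition reported; means ± SEM of three independent experiments.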

Adenosine receptor A3 = biological target: T2, Adenosine receptor A3 (Homo sapiens, UniProt P0DMS8); assay: Displacement of [3H]HEMADO from human recombinant adenosine A3 receptor expressed in CHO cells; format: cell-based; in short: as §1
T2 sequence (P0DMS8 whole entry): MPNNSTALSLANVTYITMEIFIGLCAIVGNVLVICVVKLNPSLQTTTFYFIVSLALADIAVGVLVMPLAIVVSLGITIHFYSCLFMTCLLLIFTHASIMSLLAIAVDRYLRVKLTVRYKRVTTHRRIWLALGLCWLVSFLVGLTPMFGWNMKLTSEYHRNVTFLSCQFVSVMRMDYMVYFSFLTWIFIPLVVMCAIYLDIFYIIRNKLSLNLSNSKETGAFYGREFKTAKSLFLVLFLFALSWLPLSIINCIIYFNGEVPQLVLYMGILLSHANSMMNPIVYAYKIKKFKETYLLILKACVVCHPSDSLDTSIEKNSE

Adenosine receptor A2a = Adenosine receptor A2a (Homo sapiens, UniProt P29274); assay: Displacement of [3H]NECA from human recombinant adenosine A2A receptor expressed in CHO cells; format: cell-based; in short: as §1
Adenosine receptor A1 = biological target: T3, Adenosine receptor A1 (Homo sapiens, UniProt P30542); assay: Displacement of [3H]CCPA from human recombinant adenosine A1 receptor expressed in CHO cells; format: cell-based
T3 sequence (P30542 whole entry): T1 sequence (whole entry)

Adenosine receptor A2b = biological target: T4, Adenosine receptor A2b (Homo sapiens, UniProt P29275); assay: Agonist activity at human adenosine A2B receptor expressed in CHO cells assessed as inhibition of NECA-stimulated adenylyl cyclase activity; format: functional, cell-based
T4 sequence (P29275 whole entry): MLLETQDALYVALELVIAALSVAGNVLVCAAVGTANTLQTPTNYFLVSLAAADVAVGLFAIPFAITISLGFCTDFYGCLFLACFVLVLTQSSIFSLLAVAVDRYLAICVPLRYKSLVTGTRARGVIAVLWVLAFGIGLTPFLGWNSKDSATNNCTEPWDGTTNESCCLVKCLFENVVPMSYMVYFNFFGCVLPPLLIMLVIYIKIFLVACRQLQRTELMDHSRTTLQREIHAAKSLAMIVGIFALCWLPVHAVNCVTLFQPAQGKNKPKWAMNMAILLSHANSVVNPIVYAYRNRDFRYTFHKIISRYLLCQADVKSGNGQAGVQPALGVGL
In short: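 Membranes from CHO cells stably expressing human A2B receptor; inhibition of NECA-stimulated adenylyl cyclase activity measured, IC50 converted to Ki; curves fitted by nonlinear regression.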

Homo sapiens = species on record: Homo sapiens; assay: Selectivity of Ki for human recombinant adenosine A2A receptor to Ki for human recombinant adenosine A1 receptor; in short: as §1
[3] = biological target: T5, Adenosine receptor A3 (Homo sapiens) (UniProt P0DMS8); assay: Antagonist activity at human recombinant adenosine A3 receptor expressed in CHO cells assessed as inhibition of forskolin-stimulated adenylyl cyclase activity; format: functional, cell-based
T5 sequence (whole entry): T2 sequence (P0DMS8 whole entry)

[4] = Lipophilicity log P of the compound; format: physicochemical; settings: octanol/water
Mus musculus = assay: Analgesic activity in ip dosed mouse assessed as reduction of formalin-induced late nociceptive behavior administered 10 mins before formalin challenge measured every 5 mins for 60 mins; format: functional, organism-based
In short: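 Mice, n = 8-10 per group, randomly assigned; drug or vehicle (0.9% NaCl) given i.p. 10 min before 1.25% formalin in saline (30 µL) into dorsal hind paw; DPCPX 3 mg/kg i.p. co-administered where stated. Lifting, licking, shaking, flinching timed every 5 min for 60 min; early phase 0-7 min, late 15-60 min; mean ± SEM.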

[5] = biological target: T5, Adenosine receptor A3 (Homo sapiens); assay: Agonist activity human recombinant adenosine A3 receptor expressed in CHO cells assessed as inhibition of forskolin-stimulated adenylyl cyclase activity; format: functional, cell-based; in short: as §2

Sequence of Adenosine receptor A2a (P29274 whole entry): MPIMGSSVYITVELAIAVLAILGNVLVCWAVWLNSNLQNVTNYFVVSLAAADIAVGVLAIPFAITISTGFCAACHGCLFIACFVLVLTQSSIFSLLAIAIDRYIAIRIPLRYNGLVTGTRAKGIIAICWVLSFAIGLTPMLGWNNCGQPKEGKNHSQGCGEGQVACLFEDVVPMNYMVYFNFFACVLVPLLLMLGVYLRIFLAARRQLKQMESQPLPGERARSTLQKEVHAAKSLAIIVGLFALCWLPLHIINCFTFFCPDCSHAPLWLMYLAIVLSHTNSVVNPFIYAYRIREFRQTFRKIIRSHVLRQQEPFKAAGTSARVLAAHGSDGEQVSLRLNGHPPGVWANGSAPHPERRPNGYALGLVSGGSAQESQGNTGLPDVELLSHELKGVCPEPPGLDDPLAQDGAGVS

SMILES | Ratio Ki [1] | Activity [2] | Ki (Adenosine receptor A3) | Ki (Adenosine receptor A2a) | Ki (Adenosine receptor A1) | Ki (Adenosine receptor A2b) | Ratio Ki (Homo sapiens) | Activity [3] | logP [4] | Activity (Mus musculus) | Activity [5]
C[C@@]1(O)[C@H](O)[C@@H](CO)O[C@H]1n1cnc2c(NC3CC4CCC3C4)ncnc21 (mixture of isomers) | 616 | Active | 2.52 µM | 8.78 µM | 0.00409 µM | > 10 µM | 2150 |  |  |  | 
C[C@@]1(O)[C@H](O)[C@@H](CCl)O[C@H]1n1cnc2c(NC3CC4CCC3C4)ncnc21 (mixture of isomers) | 1270 |  | 11.6 µM | 24 µM | 0.00913 µM | > 10 µM | 2630 |  |  |  | 
O[C@@H]1[C@H](O)[C@@H](CCl)O[C@H]1n1cnc2c(NC3CCCC3)ncnc21 | 637 | Active | 0.376 µM | 0.837 µM | 0.00059 µM | 3.21 µM | 1470 | Active |  |  | 
O[C@@H]1[C@H](O)[C@@H](CSc2ccccc2F)O[C@H]1n1cnc2c(NC3CCCC3)ncnc21 | 5 |  | 0.296 µM | 5.17 µM | 0.0647 µM | > 10 µM | 80 |  |  |  | 
O[C@@H]1[C@H](O)[C@@H](CCl)O[C@H]1n1cnc2c(NC3CC4CCC3C4)ncnc21 (mixture of isomers) |  | Active | 1.29 µM | 1.34 µM |  | 2.74 µM |  | Active | 1.04 | Dose-dependent effect | 
C[C@@]1(O)[C@H](O)[C@@H](CSc2ccccc2F)O[C@H]1n1cnc2c(NC3CC4CCC3C4)ncnc21 (mixture of isomers) | 3 |  | 3.48 µM | > 100 µM | 1.06 µM | > 10 µM | > 94 |  |  |  | 
C[C@@]1(O)[C@H](O)[C@@H](CSc2ccccc2F)O[C@H]1n1cnc2c(NC3CCCC3)ncnc21 | 0.9 |  | 1.44 µM | > 100 µM | 1.68 µM | > 10 µM | > 60 |  |  |  | 
OC[C@H]1O[C@@H](n2cnc3c(NC4CCCC4)ncnc32)[C@H](O)[C@@H]1O |  |  |  |  |  |  |  |  |  |  | Active
C[C@@]1(O)[C@H](O)[C@@H](CCl)O[C@H]1n1cnc2c(NC3CCCC3)ncnc21 | 237 |  | 6.74 µM | > 100 µM | 0.0284 µM | > 10 µM | > 3520 |  |  |  | 
C[C@@]1(O)[C@H](O)[C@@H](CSc2ccccc2F)O[C@H]1n1cnc2c(NC3CC4CCC3C4)nc(Cl)nc21 (mixture of isomers) | 1.5 |  | 4.35 µM | > 100 µM | 2.97 µM | > 10 µM | > 34 |  |  |  | 
